Hits are enriched below; roughly 5.6% of the tested compounds scored in any of these assays.
UPR CHOP act – apoptotic UPR (CHOP) activation. CHO-CHOP luciferase reporter, luminescence; percent of tunicamycin response over DMSO baseline. activation, % at 10 µM. actives 0.34% (n = 330,000). AID 449763;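 active = at 10 µM dose, activation of 40% or more, normalized to positive control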;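 note: 100% = tunicamycin at 10 µg/mL and 0% = DMSO alone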
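Evaluation: % reporter activation, DMSO baseline versus tunicamycin full activation; System: CHO-CHOP luciferase reporter cell line; Input: 500 cells/well; Incubation: 6 h compound treatment, 37 °C; Measured by: Steady-Glo luciferase luminescence; Dosing: one dose, 10 µM in 0.5% DMSO; Buffer or medium: F12 medium, 10% FBS; Benchmarks: positive tunicamycin 10 µg/mL, negative DMSO alone.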
NR3A LBD binder – modulators (binders) of human NR3A ligand-binding domain; NR3A LBD differential scanning fluorimetry, Tm shift; 0% = protein alone, 100% = glycine-bound protein; Tm shift relative to glycine control, % at 25 µM; actives 2.5% (n = 340,000);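 active = melting temperature shift of at least 10% of the positive control shift, at one fixed dose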
CHOP inh – blocks CHOP induction under ER stress; actives 3.8% (n = 220,000); CHO-K1 CHOP-promoter luciferase, tunicamycin-induced, 15-18 h; inhibition, % at 10 µM;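 active = compounds that reduced the stress-induced luciferase reporter signal by more than about 70% of percent inhibition, limit read from the data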;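 note: 0% = tunicamycin plus vehicle and 100% = wells without tunicamycin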
UPR XBP1 act – activators of adaptive arm of unfolded protein response (XBP1); CHO-XBP1 luciferase reporter, IRE1-XBP1 UPR activation, luminescence; percent of tunicamycin response, DMSO as zero; activation, % at 20 µM; actives 0.33% (n = 330,000); AID 463104;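 active = versus positive control, 20 µM dose yields 30% or more activation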;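 note: 100% = tunicamycin at 10 µg/mL and 0% = DMSO only wells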
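Assay system: CHO-XBP1 luciferase reporter cells; Schedule: 6 h treatment, 37 °C; Detection: glow luminescence from Steady-Glo reagent; Benchmarks: high control tunicamycin 10 µg/mL final, low control DMSO vehicle only.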
aDG glyco act – increases alpha dystroglycan glycosylation; actives 0.22% (n = 360,000); Pro5-aDG cells, alpha-DG glycosylation AlphaScreen (IIH6); 0% Pro5, 100% B10-LARGE cell signal; activation, % at 10 µM; AID 624168;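 active = activation of at least 8% versus controls, or a plate z-score of at least 8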;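 note: Pro5 are CHO cells carrying HIG-tagged alpha-DG that lacks glycosylation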
MPTP inh – permeability transition pore inhibition | isolated mouse mitochondria, Ca2+ swelling absorbance, 30 min | inhibition, % at 10 µM | actives 1.4% (n = 360,000) | AID 602449;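 active = inhibition of 50% or more, scaled per plate between neutral and stimulator controls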;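 note: 0% = DMSO wells given calcium and 100% = 1 mM EGTA wells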
Active calls of the source: *; nt = no result given.

SMILES	UPR CHOP act	NR3A LBD binder	CHOP inh	UPR XBP1 act	aDG glyco act	MPTP inh
C[C@H](CO)N1C[C@H](C)[C@@H](CN(C)Cc2ccc(-c3ccccc3)cc2)OCc2cnnn2CCCC1=O	nt	nt	nt	nt	0	0
CN1CCN(NC(=O)CN2C(=O)S/C(=C\c3c(Cl)cccc3Cl)C2=O)CC1	-1	-1	21	2	0	-2
CCN(CC(=O)Nc1ccccc1C(F)(F)F)C(=O)c1ccc(NC(=O)c2cccs2)cc1	nt	nt	nt	nt	0	-1
Cc1ccc(-c2noc(CCCC(=O)Nc3cccnc3)n2)cc1	-5	2	78*	-1	0	5
Cc1ccc2[nH]c(C)c(/C=N/Nc3nc4ccccc4s3)c2c1	-2	24*	78*	0	0	0
O=C(CSc1nnc(NC(=O)c2ccco2)s1)Nc1ccccc1	5	3	-7	0	1	1
NC(=NCCc1c[nH]c2ccccc12)NC(=O)c1ccc(F)cc1	-1	38*	6	-3	0	2
COc1ccc(NC(=O)COC(=O)c2ccccc2SCC(=O)N2CCCC2)cc1	0	19*	nt	0	0	-1
N#CC(C(=O)Nc1cccc(Cl)c1)=C1Nc2ccccc2N1	2	10*	54	8	2	2
CC(C)CC(=O)Nc1nnc(SCC(=O)Nc2nccs2)s1	1	2	nt	1	0	0
Cc1cc2cc(CNC(=O)c3cc4ccccc4o3)ccc2n1C	0	nt	89*	-2	nt	nt
Cc1cc(C)cc(N2C(=O)CC(c3ccccc3)CC2=O)c1	2	17*	nt	-3	0	0
CC(C)(C)c1ccc(/C=C/C(=O)NC2=NCCS2)cc1	4	12*	82*	-8	0	3
Oc1ccc2ccccc2c1/C=C/c1ccc2c(Br)cc(Br)c(O)c2n1	nt	15*	nt	nt	0	4
CCOc1ccc(NC(=O)c2ccc(NS(=O)(=O)c3cccs3)cc2)cc1	3	24*	nt	-5	0	-1
O=C(Cn1c(=O)n(-c2ccccc2)c(=O)c2oc3ccccc3c21)Nc1ccccc1	1	-6	14	1	0	2
Cc1cnc(NC(=O)CN2CCN(c3ccccn3)CC2)s1	-2	1	74*	-3	-1	-2
Cc1ccc(-c2cc3nc(-c4ccccc4)cc(N)n3n2)cc1	3	13*	78*	1	0	3
CCCn1c(-c2nonc2N)nc2ccccc21	-1	0	32	-1	0	0
Cc1nn(-c2ccccc2)c(N2CCCC2)c1/C=N/NC(=O)c1cc(-c2ccccc2)nc2ccccc12	4	-2	35	0	-1	2
CC(C)CCNC(=O)C1C2C=CC3(CN(Cc4ccccc4Cl)C(=O)C13)O2 (stereo not given)	-1	0	92*	-1	0	1
O=C(COC(=O)c1cc(S(=O)(=O)N2CCOCC2)ccc1F)NCc1ccc2c(c1)OCO2	0	-2	nt	-3	0	-1
CCCCP(=O)(CCCC)c1ccccc1C(=O)O	-4	12*	-5	-1	nt	nt
C=C(C)COc1ccc(-c2nc(N)nc(C)c2Oc2ccccc2OC)c(O)c1	-1	-13	85*	0	0	0
CCCCCCC(=O)NNC(=O)c1c(O)c2ccccc2n(CCC)c1=O	0	-7	76*	0	0	4
SMILES	UPR CHOP act	NR3A LBD binder	CHOP inh	UPR XBP1 act	aDG glyco act	MPTP inh
Cc1onc(-c2c(F)cccc2Cl)c1C(O)c1ccc(F)cc1 (stereo not given)	-1	11*	7	-4	0	2
Cc1cccc(NCC(=O)N/N=C/c2cccc(Br)c2)c1	1	-20	84*	4	0	2
COC(=O)c1ccc(N2C(=O)CC(SCCN)C2=O)cc1 (stereo not given)	5	12*	8	-3	0	1
Cc1ccc(CN2CC(N3CCN(C)CC3)CS2(=O)=O)cc1 (stereo not given)	nt	nt	nt	nt	0	2
CC1(C)Cc2c(c(N3CCOCC3)nc3sc4c(N5CCOCC5)nnnc4c23)CS1	5	nt	15	58*	nt	nt
COc1ccc(NS(=O)(=O)c2cc(NC(=O)/C=C/c3cccs3)ccc2N2CCOCC2)cc1	0	30*	24	-3	-1	18
Cc1ccc(-c2nnn(CC(=O)N(c3ccccc3)C(C(=O)NC3CCCC3)c3ccco3)n2)o1 (stereo not given)	2	0	94*	0	0	2
O=C(COC(=O)c1ccc[nH]c1=O)NC1CCCc2ccccc21 (stereo not given)	1	0	-13	-3	0	0
CCC(C)(C)C1CCc2c(sc(NC(=O)c3ccoc3C)c2C(N)=O)C1 (stereo not given)	-2	3	72*	0	0	1
COc1ccc(CN2CCC(=O)N([C@H](CO)Cc3ccccc3)CC2)cc1OC	2	0	nt	2	0	-2
COCCNc1nc(NCc2cccc(OC)c2)c2sc(-c3ccccc3)cc2n1	nt	nt	nt	nt	6	5
CCc1nnc(NS(=O)(=O)c2ccc(N=Cc3c(C)[nH]n(-c4cccc(Cl)c4)c3=O)cc2)s1	-2	20*	9	-2	0	10
CNc1ncnc2c1ncn2-c1ccccc1	nt	0	nt	nt	0	-1
CCCc1nc(N2CCOCC2)c(C#N)c2c1CCCC2	-1	3	54	0	1	1
COc1ccc(/C=C2/SC(=S)NC2=O)cc1OCc1ccccc1	-1	2	nt	0	0	24
C/C(=N\N1CCN(c2ccccc2)CC1)c1ccc(O)cc1	0	10*	nt	2	0	0
Cc1ccc(CCC(=O)NCc2ccccc2)o1	0	-1	nt	-4	0	-1
Cc1cccc(C)c1C(O)c1ncc(-c2ccccc2Cl)[nH]1 (stereo not given)	nt	nt	nt	nt	0	1
O=C(COC(=O)c1ccccc1O)NC12CC3CC(CC(C3)C1)C2	4	2	nt	3	0	0
Cc1ccc(S(=O)(=O)NCc2c(-c3ccccc3)c3cc(Cl)ccc3[nH]c2=O)cc1	2	5	103*	3	1	7
Cc1nc(C(F)(F)F)nc(Nc2ccc(Br)cc2)c1C#N	-1	2	82*	1	0	0
